The target of series [1] is Bcl-2-like protein 11/Bcl-2-related protein A1 (Homo sapiens) (UniProt O43521+Q16548). As to the kind of experiment: Inhibition of Bcl2A1-Bim interaction in human SK-MEL-28 cells at 30 uM incubated for 24 hrs by immunoprecipitation assay. The series is classed as cell-based.
In series [2] the target is T1, Bcl-2-like protein 2 (Homo sapiens) (UniProt Q92843).
T1 sequence (whole entry): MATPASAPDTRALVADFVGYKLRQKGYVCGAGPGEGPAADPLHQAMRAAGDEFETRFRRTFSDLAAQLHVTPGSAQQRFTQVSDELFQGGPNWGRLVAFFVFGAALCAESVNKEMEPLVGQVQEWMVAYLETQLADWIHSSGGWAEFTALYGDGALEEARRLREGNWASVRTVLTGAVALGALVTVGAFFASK
Put plainly: Binding affinity to human Bcl-w incubated for 2 hrs by FBid based competitive FP assay.

For series [3], the system named is SK-MEL-28. Put plainly: Synergistic cytotoxicity in human SK-MEL-28 cells assessed as reduction in cell viability at 1.25 to 30 uM incubated for 48 hrs in presence of etoposide by MTT assay. It counts as functional, cell-based. The settings on record: dose 1.25-30 µM. (In general: Tetrazolium dyes change colour on reduction, which living cells bring about.)
The target of series [4] is Bcl-2-like protein 1 (Homo sapiens) (UniProt Q07817). Put plainly: Binding affinity to human Bcl-xL incubated for 2 hrs by FBid based competitive FP assay.
Series [5] has as its target T2, Bcl-2-related protein A1 (Homo sapiens) (UniProt Q16548).
T2 sequence (whole entry): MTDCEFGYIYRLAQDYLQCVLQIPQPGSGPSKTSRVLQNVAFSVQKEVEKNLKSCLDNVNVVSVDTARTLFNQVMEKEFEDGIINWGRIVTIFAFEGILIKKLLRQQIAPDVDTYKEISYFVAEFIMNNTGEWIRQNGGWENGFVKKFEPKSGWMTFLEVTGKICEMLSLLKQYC
Put plainly: Binding affinity to human Bcl2A1 incubated for 2 hrs by FBid based competitive FP assay.

The test system of series [6] is SK-MEL-28. As to the kind of experiment: Cytotoxicity in human SK-MEL-28 cells assessed as reduction in cell viability incubated for 48 hrs by MTT assay. It counts as functional, cell-based. The gist of the method:
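SK-MEL-28 cells grown in DMEM with 10% FBS and penicillin/streptomycin. Peptide applied over a concentration series for 48 h. Viability read by MTT, and IC50 taken from the dose–response.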

Series [7] deals with SK-MEL-28. Put plainly: Toxicity in human SK-MEL-28 cells at 50 uM incubated for 30 mins by LDH release assay. It counts as cell-based. The settings on record: sk-mel-28, 0.5 h.
Series [8] deals with Induced myeloid leukemia cell differentiation protein Mcl-1/Bcl-2-like protein 11 (Homo sapiens) (UniProt Q07820+O43521). Put plainly: Inhibition of Mcl1-Bim interaction in human SK-MEL-28 cells at 30 uM incubated for 24 hrs by immunoprecipitation assay. It counts as cell-based.
In series [9] the target is Induced myeloid leukemia cell differentiation protein Mcl-1 (Homo sapiens, UniProt Q07820). As to the kind of experiment: Binding affinity to human Mcl1 incubated for 2 hrs by FBid based competitive FP assay.

As a reminder, the pIC50 is the negative decadic logarithm of the IC50, by convention in mol/L.

pIC50: −log10 of the molar value. The source made the active and inactive calls. No cut-off for these calls is given here. Positions of bridges follow the written chain, without caps; N, C: chain ends. Non-standard residues stand in square brackets, D forms with d. Residues, ends and D or L forms follow the SMILES beside them. ξ: configuration not given here. *: point of attachment. S5 = C=CCCC[C@](C)(N)C(=O)O; Propionyl = CCC(=O)*; ξDap = NCC(N)C(=O)O

Bcl-2-like protein 1 (Homo sapiens), sequence (Q07817 whole entry): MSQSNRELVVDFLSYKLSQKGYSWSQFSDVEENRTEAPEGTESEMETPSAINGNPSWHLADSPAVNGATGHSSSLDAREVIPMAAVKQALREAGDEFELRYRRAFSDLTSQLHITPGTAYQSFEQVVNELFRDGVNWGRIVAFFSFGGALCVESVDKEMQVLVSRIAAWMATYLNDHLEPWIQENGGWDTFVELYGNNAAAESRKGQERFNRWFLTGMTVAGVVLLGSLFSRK
Induced myeloid leukemia cell differentiation protein Mcl-1/Bcl-2-like protein 11 (Homo sapiens), sequence (O43521 whole entry, looked up): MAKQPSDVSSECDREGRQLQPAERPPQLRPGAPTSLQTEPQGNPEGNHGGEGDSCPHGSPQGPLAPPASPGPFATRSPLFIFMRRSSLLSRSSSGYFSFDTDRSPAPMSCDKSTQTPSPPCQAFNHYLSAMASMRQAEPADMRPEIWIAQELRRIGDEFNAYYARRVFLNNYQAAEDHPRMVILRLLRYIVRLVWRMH
Induced myeloid leukemia cell differentiation protein Mcl-1/Bcl-2-like protein 11 (Homo sapiens), sequence (Q07820 whole entry, looked up): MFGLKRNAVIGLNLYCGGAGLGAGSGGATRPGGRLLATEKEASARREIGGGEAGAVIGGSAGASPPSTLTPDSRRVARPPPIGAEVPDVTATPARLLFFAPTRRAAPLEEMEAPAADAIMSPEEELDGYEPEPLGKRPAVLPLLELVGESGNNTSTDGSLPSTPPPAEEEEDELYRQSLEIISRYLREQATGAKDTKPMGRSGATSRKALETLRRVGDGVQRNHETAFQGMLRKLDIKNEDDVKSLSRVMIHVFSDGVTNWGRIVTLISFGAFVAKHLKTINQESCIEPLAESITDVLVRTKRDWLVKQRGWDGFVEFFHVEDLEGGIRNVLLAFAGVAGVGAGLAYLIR
Bcl-2-like protein 11/Bcl-2-related protein A1 (Homo sapiens), sequence (O43521 whole entry, looked up, one chain of several): as the sequence (O43521 whole entry, looked up) above
Induced myeloid leukemia cell differentiation protein Mcl-1, sequence (Q07820 whole entry): as the sequence (Q07820 whole entry, looked up) above

Turning to `CCC(=O)NCC1NC(=O)[C@@](C)(NC(C)=O)CCC/C=C/CCC[C@@](C)(C(=O)N[C@@H](CC(C)C)C(=O)N[C@@H](CC(C)C)C(=O)N[C@@H](CCCNC(=N)N)C(=O)N[C@H]2CCCCNC(=O)C[C@@H](C(=O)N[C@@H](Cc3ccccc3)C(N)=O)NC(=O)[C@H](CC(=O)O)NC(=O)CNC(=O)[C@H]([C@@H](C)CC)NC2=O)NC(=O)[C@H](C)NC(=O)[C@H]([C@@H](C)CC)NC1=O` (stereo not given in full) (Ac-[S5][ξDap](Propionyl)IA[S5]LLRKIGDDF-NH2; staple (E) 1-5; lactam 9-13), the inhibition result in [1] and in series [8] was “Active” in each case. Besides, the outcome in series [2] and in series [4] was inactive. Further, the result in series [3], in series [5] and in series [9] was Active. Further, the Activity entry in [6] is “Dose-dependent effect”; in series [7], “Non-Toxic”. Besides, the pIC50 in series [6] (SK-MEL-28, 48 h) was 5.06.
